The format of data set [1] is in vivo, human. The gist of the method: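 Urine and feces were collected until cumulative recovery exceeded 80% of dose and fell below 1% of dose per day on 2 consecutive days. Radioactivity was counted by liquid scintillation: urine directly, feces after homogenization with solvent and combustion with CO2 trapping. Each interval's excretion was expressed relative to the actual administered radioactivity (vial content minus residue), then summed cumulatively.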

A short description of data set [2]: Plasma pharmacokinetics of unlabeled almonertinib and metabolite HAS-719. Type of data set: in vivo, human. The gist of the method: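 Four healthy fasted male volunteers received one oral [14C]-labeled suspension of the test compound (110 mg/50 µCi) and ate lunch 4 h after dosing. Blood (7 mL) was drawn predose and at 1–504 h, centrifuged (3,000 rpm, 10 min) and stored at –20 °C. Parent and metabolite were quantified by validated LC-MS/MS. Noncompartmental parameters are reported as mean ± SD.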

The subject of data set [3] is T790M-mutant NSCLC cell line H1975. The conditions noted are these: ref [14],[15]; cited from earlier work.
A further data set concerns NSCLC. To be noted: ref [15], cited from earlier work.
Data set [4] has as its system NSCLC HCC827 cell line harboring EGFR-sensitive mutants. The conditions noted are these: ref [14],[15]; cited from earlier work.
Data set [5] deals with T790M-mutant NSCLC cell line LU1868. To be noted: ref [14],[15]; cited from earlier work.

The values below come from PMC8184462 (Annals of Translational Medicine, 2021).

Regarding `C=CC(=O)Nc1cc(Nc2nccc(-c3cn(C4CC4)c4ccccc34)n2)c(OC)cc1N(C)CCN(C)C` [HS-10296, almonertinib], the Main excretion route entry in data set [1] (0–504 hours) was “mainly excreted via feces”. In data set [1] (0–504 hours after administration, % of dose), the “Cumulative excretion rate of drug TRA (urine + feces)” value is reported as 90.19%±4.18%. Also, in data set [1] (0–504 hours, % of dose), the “Cumulative excretion rate in feces” value is recorded as 84.75%±3.35% and the “Cumulative excretion rate in urine” value was 5.44%±0.83%. In addition, the CL/F in data set [2] (LC-MS/MS, single oral 110 mg/50 µCi, mean±SD) is 36.8 ± 10.8 L/h. Besides, in data set [2] (male, human, po, 110 mg), the AUC(0-inf) worked out at 3160 ng·h/mL, the AUC(0-t) was 2900 ng·h/mL, the Cmax came to 119 ± 27.7 ng/mL and the time of peak concentration (Tmax) turned out to be 5.25 ± 3.2 h. Besides, in data set [2] (male, human, po, 110 mg), the Vd/F was 1270 L and the half-life was 1500 ± 385 min. Besides, in data set [3], the Growth inhibition result was “potently inhibited the growth”. Besides, in the data set with NSCLC (26 patients, 55, 110, 220, 260 mg, single or multiple dose), the Tolerability result is on record as “well tolerated”. Besides, the “Dose linearity of metabolism” value with NSCLC (55–260 mg) is reported as “linear trend”. In the data set with NSCLC (NSCLC patients, dose-escalation cohort), the Antitumor activity result is given as “preliminary antitumor activity”. Further, the Growth inhibition result in data set [4] was “potently inhibited the growth”. Moreover, the Growth inhibition entry in data set [5] was “potently inhibited the growth”.

As usually defined, the CL/F is clearance divided by bioavailability, as obtained after extravascular dosing. By AUC(0-inf) is commonly meant total exposure, with the tail of the curve extrapolated. By AUC(0-t) is commonly meant exposure summed from dosing to a finite time, without extrapolation to infinity. By Cmax is commonly meant the highest concentration seen after dosing. What is called Tmax is the time at which the peak concentration occurs. The Vd/F is the volume of distribution divided by bioavailability. As usually defined, the half-life is the time needed for the level to fall by half in the phase considered.
